# Laboratory results from ChEMBL document CHEMBL1667804, “Design and synthesis of caffeoyl-anilides as portmanteau inhibitors of HIV-1 integrase and CCR5” (Bioorg Med Chem, 2011).
# Calls of active or inactive are those of the source. The rule behind the calls is not given here.
# Columns and labels:
# [1] = target: Human immunodeficiency virus type 1 reverse transcriptase (Human immunodeficiency virus 1) (UniProt Q72547); experiment: Inhibition of HIV1 reverse transcriptase
# [2] = test system: Human immunodeficiency virus 1; experiment: Antiviral activity against HIV1 NL4.3 infected in human CEM-GFP T cells assessed as inhibition of p24 antigen production at highest non cytotoxic concentration after 7 days by ELISA; assay type: functional, CCRF-CEM
# Procedure, shortened: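 HIV-1 NL4.3 infection of CEM-GFP cells at MOI 0.05, with compound at the highest noncytotoxic concentration (95% viability in MTT) for 7 days. p24 in day-7 supernatant measured by capture ELISA. Reported as % decrease versus untreated infected cells. Preliminary screen by GFP microfluorometry.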
# [3] = Cytotoxicity against human CEM-GFP cells assessed as highest non cytotoxic concentration after 48 hrs by MTT assay; assay type: cell-based, CCRF-CEM; settings: read-out: MNCC
# Procedure, shortened: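 Viability by MTT in CEM-GFP cells after 48 h, absorbance at 540 nm. Viability first measured at three concentrations, then further dilutions made to find the concentration giving 95% viability.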
# [4] = Cytotoxicity against human CEM-GFP cells after 48 hrs by MTT assay; assay type: cell-based, CCRF-CEM
# Procedure, shortened: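 MTT assay in CEM-GFP cells (2 × 10^4/well), 48 h exposure over a range of concentrations, with untreated and vehicle controls. Formazan dissolved and read at 540 nm. CC50 is the concentration giving 50% cytotoxicity in uninfected cells (n = 3).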
# [5] = test system: Human immunodeficiency virus 1; experiment: Antiviral activity against X4 tropic HIV1 3B infected in human TZM-bl cells expressing CD4, CCR5 and CXCR4 assessed as inhibition of virus entry at highest non cytotoxic concentration after 48 hrs by luciferase assay; assay type: functional
# Procedure, shortened: (§1)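 TZM-bl cells (10^4/well) seeded and left overnight at 37 °C. Compound added in DMEM/10% FBS for 1 h, then cells washed and infected for 4 h with IndieC (R5) or IIIB (X4).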
# [6] = Therapeutic index, ratio of CC50 for human CEM-GFP cells to EC50 for HIV1 NL4.3; assay type: cell-based; settings: read-out: Ratio CC50/EC50
# [7] = target: Human immunodeficiency virus type 1 integrase (Human immunodeficiency virus 1, UniProt Q7ZJM1); experiment: Inhibition of full-length recombinant HIV1 integrase
# Chain of Human immunodeficiency virus type 1 integrase (Q7ZJM1 whole entry): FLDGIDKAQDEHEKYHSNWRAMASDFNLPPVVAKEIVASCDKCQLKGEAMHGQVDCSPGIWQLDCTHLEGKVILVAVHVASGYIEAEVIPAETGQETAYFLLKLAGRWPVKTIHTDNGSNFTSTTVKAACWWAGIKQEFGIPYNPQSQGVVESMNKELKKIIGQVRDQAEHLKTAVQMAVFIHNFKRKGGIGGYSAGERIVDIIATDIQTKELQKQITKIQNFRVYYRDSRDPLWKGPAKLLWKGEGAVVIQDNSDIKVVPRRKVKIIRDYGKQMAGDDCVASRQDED
# Procedure, shortened: (§2)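 Kit ELISA-type strand-transfer assay. Biotin end-labelled double-stranded HIV-1 LTR U5 donor oligo bound on streptavidin plates, then full-length recombinant HIV-1 integrase loaded. Compound added, followed by a 3′-end-modified double-stranded target oligo. Screened at 20 µg/mL, IC50 determined in µg/mL and converted to molar. Sodium azide positive control.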
# [8] = target: Human immunodeficiency virus type 1 integrase (Human immunodeficiency virus 1) (UniProt Q7ZJM1); experiment: Inhibition of full-length recombinant HIV1 integrase at 20 ug/ml; procedure, shortened: as §2
# Chain of Human immunodeficiency virus type 1 integrase (Human immunodeficiency virus 1) (Q7ZJM1 as listed by the source): as the sequence (Q7ZJM1 whole entry) above
# [9] = test system: Human immunodeficiency virus 1; experiment: Antiviral activity against HIV1 NL4.3 infected in human CEM-GFP T cells assessed as inhibition of p24 antigen production after 7 days by ELISA; assay type: functional, organism-based; settings: Human immunodeficiency virus 1, NL4.3, CCRF-CEM, 168 h
# Procedure, shortened: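 CEM-GFP cells infected with HIV-1 NL4.3 at MOI 0.05, then cultured with compound for up to 7 days after infection. Day-7 supernatant p24 measured by antigen-capture ELISA. EC50 is the concentration giving 50% inhibition of virus production against untreated infected cells (n = 3). AZT positive control.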
# [10] = test system: Human immunodeficiency virus 1; experiment: Antiviral activity against R5 tropic HIV1 IndieC infected in human TZM-bl cells expressing CD4, CCR5 and CXCR4 assessed as inhibition of virus entry at highest non cytotoxic concentration after 48 hrs by luciferase assay; assay type: functional; procedure, shortened: as §1
# [11] = target: Human immunodeficiency virus type 1 integrase (Human immunodeficiency virus 1) (UniProt Q7ZJM1); settings: 5 ug/ml
SMILES,Activity [1],inhibition (INH) [2],MNTC at 48 h [3],CC50 at 48 h [4],inhibition (INH) [5],selectivity ratio [6],IC50 [7],inhibition [8],EC50 [9],inhibition (INH) [10],inhibition [11]
O=C(/C=C/c1ccc(O)c(O)c1)c1ccc(NC(=O)c2ccco2)cc1,inactive,24.2%,2900 nM,–,–,–,–,–,–,–,–
CC(=O)Nc1ccc(C(=O)/C=C/c2ccc(O)c(O)c2)cc1,inactive,0%,1700 nM,–,–,–,–,–,–,–,–
O=C(/C=C/c1ccc(O)c(O)c1)c1ccc(NC(=O)c2ccc3ccccc3c2)cc1,inactive,0%,2400 nM,–,–,–,–,–,–,–,–
O=C(/C=C/c1ccc(O)c(O)c1)c1ccc(NC(=O)C23C[C@H]4C[C@@H](C2)C[C@@H](C3)C4)cc1,inactive,86.1%,6000 nM,13.5 µM,0%,3.2,36.8 µM,67.7%,4.2 µM,59.6%,–
O=C(/C=C/c1ccc(O)c(O)c1)c1ccc(NC(=O)c2ccc(C(F)(F)F)cc2F)cc1,inactive,10.9%,2200 nM,–,–,–,–,–,–,–,–
O=C(/C=C/c1ccc(O)c(O)c1)c1ccc(NC(=O)c2cccs2)cc1,inactive,0%,2700 nM,–,–,–,–,–,–,–,–
O=C(/C=C/c1ccc(O)c(O)c1)c1ccc(NC(=O)c2ccccc2)cc1,inactive,73%,2800 nM,20.3 µM,27.8%,13,50.2 µM,56%,1.6 µM,58.6%,–
Cc1cn([C@H]2C[C@H](N=[N+]=[N-])[C@@H](CO)O2)c(=O)[nH]c1=O [ZIDOVUDINE],inactive,89.8%,5000 nM,24.1 µM,–,–,–,–,1.1 µM,–,–
CC(C)C(=O)Nc1ccc(C(=O)/C=C/c2ccc(O)c(O)c2)cc1,inactive,0%,1500 nM,–,–,–,–,–,–,–,–
O=C(Cc1cccs1)Nc1ccc(C(=O)/C=C/c2ccc(O)c(O)c2)cc1,inactive,71.6%,2600 nM,51.4 µM,0%,59.1,44.6 µM,66.5%,0.9 µM,52.9%,–
O=C(/C=C/c1ccc(O)c(O)c1)c1ccc(NC(=O)c2ccc(F)c(F)c2)cc1,inactive,77.6%,2500 nM,15.7 µM,0%,9.8,28.5 µM,74%,1.6 µM,71.5%,–
[N-]=[N+]=[N-] [SODIUM AZIDE],inactive,–,–,–,–,–,1.2 µM,–,–,–,98.8%
COc1ccc(C(=O)Nc2ccc(C(=O)/C=C/c3ccc(O)c(O)c3)cc2)cc1,inactive,92.4%,6400 nM,32.3 µM,0%,17.4,25.2 µM,66.8%,1.9 µM,55.8%,–
O=C(/C=C/c1ccc(O)c(O)c1)c1ccc(NC(=O)c2ccc(F)cc2F)cc1,inactive,16%,6300 nM,–,–,–,–,–,–,–,–
CC(C)CC(=O)Nc1ccc(C(=O)/C=C/c2ccc(O)c(O)c2)cc1,inactive,0%,1400 nM,–,–,–,–,–,–,–,–
Nc1ccc(C(=O)/C=C/c2ccc(O)c(O)c2)cc1,inactive,0%,3900 nM,–,–,–,–,–,–,–,–
